Measurements published in ChEMBL document CHEMBL1811802, “Synthesis and significant cytostatic activity of 7-hetaryl-7-deazaadenosines” (J Med Chem, 2011).
The source made the active and inactive calls. The rule behind the calls is not given here.

What was measured:
MAT-Ly-Lu = test: Cytotoxicity against rat MAT-LyLu cells after 3 days by MTT assay; format: functional, cell-based; settings: 72 h
LNCaP = test: Cytotoxicity against human LNCAP cells after 3 days by MTT assay; format: functional, cell-based; settings: 72 h
MDA-MB-231 = test: Cytotoxicity against human MDA-MB-231 cells after 3 days by MTT assay; format: functional, cell-based; settings: MDA-MB-231, 72 h
NCI-H23 = test: Cytostatic activity against human NCI-H23 cells after 5 days by SRB assay; format: functional; settings: NCI-H23, 120 h
Summary of the method: (§1)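 Cells seeded per line density, overnight at 37 °C; day-zero plate TCA-fixed. 5-fold serial dilutions added, 5-day incubation; TCA fixation, 0.057% SRB in 1% acetic acid 30 min, dye dissolved in 10 mM Tris pH 10.5, A500. Growth relative to day-zero and untreated; GIC50 from sigmoidal dose–response fit; mean of two independent experiments.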

DU-145 [1] = test: Cytostatic activity against human DU145 cells after 5 days by SRB assay; format: functional; settings: DU-145, 120 h; summary of the method: as §1
CCRF-CEM = test: Induction of apoptosis in human CCRF-CEM cells at 5 time GI50 after 4 to 8 hrs using propidium iodide staining by flow cytometry; format: functional, cell-based
Summary of the method: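 CCRF-CEM at 5 × 10^5 cells/ml in RPMI 1640/10% FCS, 37 °C, exposed to 1× or 5× GIC50; vehicle controls in parallel. Ethanol-fixed, RNase-treated, propidium iodide stained, flow cytometry; apoptosis taken as % sub-G1 particles (logarithmic mode).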

MCF7 = test: Cytotoxicity against human MCF7 cells after 3 days by MTT assay; format: functional, cell-based; settings: MCF7, 72 h
HCT-15 = test: Cytostatic activity against human HCT15 cells after 5 days by SRB assay; format: functional; settings: HCT-15, 120 h; summary of the method: as §1
[2] = Cytotoxicity against human NCI-H146 cells after 3 days by MTT assay; format: functional, cell-based; settings: NCI-H146, 72 h
[3] = Cytotoxicity against mouse P388D1 cells after 3 days by MTT assay; format: functional, cell-based; settings: P388D1, 72 h
MT4 = test: Cytostatic activity against human MT4 cells after 5 days by SRB assay; format: functional; settings: MT4, 120 h
[4] = Antitumor activity against mouse P388D1 cells xenografted in DBA/2 mouse assessed as increase of lifespan at 75 mg/kg, ip qd administered as 2 cycles on day 1 to 3 and day 8 to 10; format: functional; settings: route intraperitoneal
Summary of the method: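 P388D1 mouse leukemia cells, grown in RPMI with 10% FBS, were implanted ip at 10^5 cells per mouse on day 0 into female DBA/2 mice (18–22 g, SPF) and randomized 10 per group. Dosing was once daily ip in 50% PEG400/deionized water (pH 7.0) on days 1–3 and 8–10, with vehicle for controls. Deaths were recorded daily, and MST and %ILS were calculated.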

DU-145 [5] = test: Metabolic stability in human DU145 cells assessed as nucleoside formation per million of cells at 10 uM after 6 hrs by LC/MS/MS analysis; format: ADME, cell-based; settings: du-145, 6 h
Summary of the method: (§2)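 Du145 seeded at 60% confluence in MEM/10% FBS; next day exposed to 10 μM compound for 6 or 24 h. Cells trypsinized, extracted in 70% MeOH, dried, resuspended in 1 mM ammonium phosphate pH 8.5. Nucleoside, NMP and NTP quantified by ion-pairing (dimethylhexylamine) LC/MS/MS against untreated-cell-extract standard curves; pmol per million cells.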

K562 = test: Cytotoxicity against human K562 cells after 3 days by MTT assay; format: functional, cell-based; settings: K562, 72 h
[6] = Cytotoxicity against human CEM-DNR-bulk cells after 3 days by MTT assay; format: functional, cell-based; settings: 72 h
DU-145 [7] = test: Metabolic stability in human DU145 cells assessed as sodium ((2R,3S,4R,5R)-5-(4-amino-7H-pyrrolo[2,3-d]pyrimidin-7-yl)-3,4-dihydroxytetrahydrofuran-2-yl)methyl hydrogentriphosphate-NTP formation per million of cells at 10 uM after 6 hrs by LC/MS/MS analysis; format: ADME, cell-based; settings: du-145, 6 h; summary of the method: as §2
L1210 = test: Cytotoxicity against mouse L1210 cells after 3 days by MTT assay; format: functional, cell-based; settings: L1210, 72 h
[8] = Antitumor activity against mouse P388D1 cells xenografted in DBA/2 mouse assessed as increase of mean survival days at 35 mg/kg, ip qd administered as 2 cycles on day 1 to 3 and day 8 to 10; settings: route intraperitoneal
HT-29 = test: Cytotoxicity against human HT-29 cells after 3 days by MTT assay; format: functional, cell-based; settings: HT-29, 72 h
HPAC = test: Cytotoxicity against human HPAC cells after 3 days by MTT assay; format: functional, cell-based; settings: 72 h
[9] = Cytostatic activity against human Hs578 cells after 5 days by SRB assay; format: functional; settings: Hs578, 120 h; summary of the method: as §1
[10] = Cytotoxicity against human MES-SA cells after 3 days by MTT assay; format: functional, cell-based; settings: 72 h
A549 = test: Cytostatic activity against human A549 cells after 5 days by SRB assay; format: functional; settings: A549, 120 h; summary of the method: as §1

Nc1ncnc2c1c(-c1cccs1)cn2[C@@H]1O[C@H](CO)[C@@H](O)[C@H]1O
IC50 (MAT-Ly-Lu): 180 nM
IC50 (LNCaP): 18 nM
IC50 (MDA-MB-231): 26 nM
GI50 (NCI-H23): 3.7 nM
GI50 (DU-145 [1]): 133 nM
Activity (CCRF-CEM): Active
IC50 (MCF7): 528 nM
GI50 (HCT-15): 11 nM
IC50 [2]: > 10 µM
IC50 [3]: 28 nM
GI50 (MT4): 35 nM
Activity [4]: 29%
Stability (DU-145 [5]): 4.66 pmol
IC50 (K562): 25 nM
IC50 [6]: 91 nM
Stability (DU-145 [7]): 0.53 pmol
IC50 (L1210): 115 nM
MSD [8]: 15 days
IC50 (HT-29): 96 nM
IC50 (HPAC): 70 nM
GI50 [9]: 12 nM
IC50 [10]: 232 nM
GI50 (A549): 7 nM
